Reference: ChEMBL document CHEMBL4414551, “Design, Synthesis, and Biological Evaluation of Substituted 4,6-Dihydrospiro[[1,2,3]triazolo[4,5-b]pyridine-7,3'-indoline]-2',5(3H)-dione Analogues as Potent NS4B Inhibitors for the Treatment of Dengue Virus Infection” (J Med Chem, 2019)
Calls of active or inactive are those of the source. The rule behind the calls is not given here.

Key:
dengue virus type 2 [1] = assay: Inhibition of NS4B in Dengue virus 2 NGC infected in human HuH7 replicon cells lysates at 10 ujM incubated for 48 hrs by SDS-PAGE based pull down assay; assay type: subcellular; conditions: Lysate
Outline: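 Huh7 cells, 4×10⁶ per T-75, infected next day with DENV-2 NGC at MOI 2.0 with 10 µM biotinylated probe, or 0.25% DMSO, for 48 h at 37 °C. Lysis in 20 mM Tris-HCl pH 7.5, 100 mM NaCl, 0.5% DDM with protease inhibitors. Lysate spiked with compound to 100 µM final, then streptavidin magnetic beads at 4 °C overnight. Bead eluates resolved on 12% SDS-PAGE; NS4B detected by anti-NS4B monoclonal Western blot.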

dengue virus type 4 [2] = assay: Antiviral activity against Dengue virus 4 D4MY01-22713 infected in human HuH7 replicon cells expressing Renilla luciferase and neomycin-resistance genes assessed as reduction in viral replication up to 10 uM incubated for 48 hrs by luciferase reporter replicon-based assay; assay type: functional, organism-based
Outline: (§1)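 Huh7 cells stably carrying a Renilla luciferase/neomycin-resistance replicon (DENV-1 WestPac, DENV-2 NGC, DENV-3 D3MY05-34640 or DENV-4 D4MY01-22713). Cells seeded at 10k per well and incubated overnight at 37 °C, 5% CO2. Then exposed to 2-fold serial compound dilutions for 48 h, in duplicate. Luciferase read with a live-cell substrate. EC50 from four-parameter logistic fit.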

dengue virus type 1 [3] = assay: Antiviral activity against Dengue virus 1 WestPac infected in human HuH7 replicon cells expressing Renilla luciferase and neomycin-resistance genes assessed as reduction in viral replication up to 10 uM incubated for 48 hrs by luciferase reporter replicon-based assay; assay type: functional, organism-based; outline: as §1
[4] = Cytotoxicity in human HuH7 replicon cells infected with Dengue virus 2 NGC assessed as reduction in cell viability incubated for 48 hrs by Cell-titer-Glo reagent based assay; set-up: species or system Huh-7
Outline: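 Huh7 cells or Huh7 replicon cells plated, then held at 37 °C with 5% CO₂ overnight. Exposed to 2-fold serial compound dilutions for 48 h, in duplicate. Viability read with CellTiter-Glo and normalized to 0.45% DMSO wells set at 100%. CC50 from four-parameter logistic fit.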

dengue virus type 3 = assay: Antiviral activity against Dengue virus 3 D3MY05-34640 infected in human HuH7 replicon cells expressing Renilla luciferase and neomycin-resistance genes assessed as reduction in viral replication incubated for 48 hrs by luciferase reporter replicon-based assay; assay type: functional, organism-based; conditions: D3MY05-34640, Huh-7, 48 h; outline: as §1
dengue virus type 2 [5] = assay: Antiviral activity against Dengue virus 2 NGC infected in human HuH7 replicon cells expressing Renilla luciferase and neomycin-resistance genes assessed as reduction in viral replication incubated for 48 hrs by luciferase reporter replicon-based assay; assay type: functional, organism-based; conditions: Huh-7, 48 h; outline: as §1
dengue virus type 2 [6] = assay: (§2) Resistance index, ratio of EC50 for antiviral activity against NS3 T606A mutant containing Dengue virus 2 isolate P12-II infected in human HuH7 cells using viral isolates selected by serial passaging in presence of DMSO incubated for 3 days by viral reduction assay to EC50 for antiviral activity against Dengue virus 2 isolate P0 infected in human HuH7 cells incubated for 3 days by viral reduction assay; assay type: functional
dengue virus type 2 [7] = assay: as §2, with “P12-I” for “P12-II”; assay type: functional
dengue virus type 2 [8] = assay: Antiviral activity against Dengue virus 2 isolate P0 infected in human HuH7 cells incubated for 3 days by viral reduction assay; assay type: functional, organism-based; conditions: isolate P0, Huh-7, 72 h
dengue virus type 2 [9] = assay: Antiviral activity against NS3 T606A mutant and NS4B V63L mutant containing Dengue virus 2 isolate P12-VI infected in human HuH7 cells using viral isolates selected by serial passaging in presence of test compound incubated for 3 days by viral reduction assay; assay type: functional, organism-based; conditions: Huh-7, 72 h
dengue virus type 2 [10] = assay: (§3) Antiviral activity against NS4B V63M and P104S mutant containing Dengue virus 2 isolate P12-V infected in human HuH7 cells using viral isolates selected by serial passaging in presence of test compound incubated for 3 days by viral reduction assay; assay type: functional, organism-based; conditions: Huh-7, 72 h
dengue virus type 2 [11] = assay: (§4) Antiviral activity against NS4B V63M mutant containing Dengue virus 2 isolate P12-IV infected in human HuH7 cells using viral isolates selected by serial passaging in presence of test compound incubated for 3 days by viral reduction assay; assay type: functional, organism-based; conditions: Huh-7, 72 h
dengue virus type 2 [12] = assay: Antiviral activity against NS3 T606A mutant and NS4B V63M mutant containing Dengue virus 2 isolate P12-III infected in human HuH7 cells using viral isolates selected by serial passaging in presence of test compound incubated for 3 days by viral reduction assay; assay type: functional, organism-based; conditions: Huh-7, 72 h
dengue virus type 2 [13] = assay: Antiviral activity against NS3 T606A mutant containing Dengue virus 2 isolate P12-II infected in human HuH7 cells using viral isolates selected by serial passaging in presence of DMSO incubated for 3 days by viral reduction assay; assay type: functional, organism-based; conditions: Huh-7, 72 h
dengue virus type 2 [14] = assay: Antiviral activity against NS3 T606A mutant containing Dengue virus 2 isolate P12-I infected in human HuH7 cells using viral isolates selected by serial passaging in presence of DMSO incubated for 3 days by viral reduction assay; assay type: functional, organism-based; conditions: Huh-7, 72 h
dengue virus type 4 [15] = assay: Antiviral activity against Dengue virus 4 D4MY01-22713 infected in human HuH7 replicon cells expressing Renilla luciferase and neomycin-resistance genes assessed as reduction in viral replication incubated for 48 hrs by luciferase reporter replicon-based assay; assay type: functional, organism-based; conditions: D4MY01-22713, Huh-7, 48 h; outline: as §1
dengue virus type 1 [16] = assay: Antiviral activity against Dengue virus 1 WestPac infected in human HuH7 replicon cells expressing Renilla luciferase and neomycin-resistance genes assessed as reduction in viral replication incubated for 48 hrs by luciferase reporter replicon-based assay; assay type: functional, organism-based; conditions: Huh-7, 48 h; outline: as §1
dengue virus type 2 [17] = assay: as §2, with “mutant and NS4B V63M mutant” for “mutant”, “P12-III” for “P12-II”, “test compound” for “DMSO”; assay type: functional
dengue virus type 2 [18] = assay: as §4, with “Resistance index, ratio of EC50 for antiviral” for “Antiviral”, “assay to EC50 for antiviral activity against Dengue virus 2 isolate P0 infected in human HuH7 cells incubated for 3 days by viral reduction assay” for “assay”; assay type: functional
dengue virus type 2 [19] = assay: as §3, with “Resistance index, ratio of EC50 for antiviral” for “Antiviral”, “assay to EC50 for antiviral activity against Dengue virus 2 isolate P0 infected in human HuH7 cells incubated for 3 days by viral reduction assay” for “assay”; assay type: functional
dengue virus type 2 [20] = assay: as §2, with “mutant and NS4B V63L mutant” for “mutant”, “P12-VI” for “P12-II”, “test compound” for “DMSO”; assay type: functional

Row | Structure (SMILES) | CC50 at 48 h [4] [µM] | EC50 (dengue virus type 3) [nM] | EC50 (dengue virus type 2 [5]) [nM] | EC50 (dengue virus type 4 [15]) [µM] | EC50 (dengue virus type 1 [16]) [µM] | further results
1 | C[C@@H](c1ccc(Cl)cc1)n1nnc2c1NC(=O)C[C@]21C(=O)N(CCOC(=O)CCCCCCCNC(=O)CCCC[C@@H]2SC[C@@H]3NC(=O)N[C@@H]32)c2ccc(Cl)cc21 | > 10 | 16.7 | 41.4 | – | – | inhibition (dengue virus type 2 [1]): Active; Activity (dengue virus type 4 [2]): inactive; Activity (dengue virus type 1 [3]): inactive
2 | C[C@@H](c1ccc(Cl)cc1)n1nnc2c1NC(=O)C[C@]21C(=O)N(CCN(C)C)c2ccc(Cl)cc21 | > 10 | 2 | 25 | > 5 | > 5 | Ratio EC50 (dengue virus type 2 [6]): 0.93; Ratio EC50 (dengue virus type 2 [7]): 0.8; EC50 (dengue virus type 2 [8]): 60 nM; EC50 (dengue virus type 2 [9]): > 6 µM; EC50 (dengue virus type 2 [10]): > 6 µM; EC50 (dengue virus type 2 [11]): > 6 µM; EC50 (dengue virus type 2 [12]): > 6 µM; EC50 (dengue virus type 2 [13]): 56 nM; EC50 (dengue virus type 2 [14]): 48 nM; Ratio EC50 (dengue virus type 2 [17]): >100; Ratio EC50 (dengue virus type 2 [18]): >100; Ratio EC50 (dengue virus type 2 [19]): >100; Ratio EC50 (dengue virus type 2 [20]): >100
3 | C[C@@H](c1ccc(Cl)cc1)n1nnc2c1NC(=O)C[C@]21C(=O)N(Cc2cc(C(C)(C)C)cc(C(C)(C)C)c2)c2ccc(Cl)cc21 | > 10 | 5900 | > 10000 | 4.9 | 4.6 | –
4 | C[C@@H](c1ccc(Cl)cc1)n1nnc2c1NC(=O)C[C@]21C(=O)N(CCN2CCN(C)CC2)c2ccc(Cl)cc21 | > 10 | 30 | 300 | > 5 | > 5 | –
5 | CC(C)N1C(=O)[C@]2(CC(=O)Nc3c2nnn3[C@@H](C)c2ccc(Cl)cc2)c2cc(Cl)ccc21 | > 10 | 9 | 23 | > 5 | 5.7 | –
6 | COC(=O)CN1C(=O)C[C@]2(C(=O)Nc3ccc(Cl)cc32)c2nnn([C@@H](C)c3ccc(Cl)cc3)c21 | > 10 | 2700 | > 10000 | > 10 | > 10 | –
7 | C[C@@H](c1ccc(Cl)cc1)n1nnc2c1NC(=O)C[C@]21C(=O)N(Cc2cccc(F)c2)c2ccc(Cl)cc21 | > 10 | 51 | 290 | > 5 | 10 | –
8 | C[C@@H](c1ccc(Cl)cc1)n1nnc2c1NC(=O)C[C@]21C(=O)N(CCCCN(C)C)c2ccc(Cl)cc21 | > 10 | 38 | 190 | > 5 | > 5 | –
9 | C[C@@H](c1ccc(Cl)cc1)n1nnc2c1NC(=O)C[C@]21C(=O)N(CC2CC2)c2ccc(Cl)cc21 | > 10 | 17 | 110 | > 5 | 3.1 | –
10 | C[C@@H](c1ccc(Cl)cc1)n1nnc2c1NC(=O)C[C@]21C(=O)N(CCCCN2CCCCC2)c2ccc(Cl)cc21 | > 10 | 78 | 350 | > 5 | > 5 | –
11 | CCCCCCN1C(=O)[C@]2(CC(=O)Nc3c2nnn3[C@@H](C)c2ccc(Cl)cc2)c2cc(Cl)ccc21 | > 10 | 140 | 810 | > 5 | 0.83 | –
12 | C[C@@H](c1ccc(Cl)cc1)n1nnc2c1NC(=O)C[C@]21C(=O)N(CCO)c2ccc(Cl)cc21 | > 10 | 10 | 37 | > 5 | > 5 | –
13 | C[C@@H](c1ccc(Cl)cc1)n1nnc2c1NC(=O)C[C@]21C(=O)N(CCCN(C)C)c2ccc(Cl)cc21 | > 10 | 1 | 25 | > 5 | > 5 | –
14 | C[C@@H](c1ccc(Cl)cc1)n1nnc2c1NC(=O)C[C@]21C(=O)N(CCCCCl)c2ccc(Cl)cc21 | > 10 | 19 | 73 | > 5 | > 5 | –
15 | C[C@@H](c1ccc(Cl)cc1)n1nnc2c1NC(=O)C[C@]21C(=O)N(CCCCCCCCN(C)C)c2ccc(Cl)cc21 | > 10 | 42 | 490 | > 5 | > 5 | –
16 | COc1cc(CN2C(=O)[C@]3(CC(=O)Nc4c3nnn4[C@@H](C)c3ccc(Cl)cc3)c3cc(Cl)ccc32)cc(OC)c1 | > 10 | 790 | 3100 | 7.4 | 3.4 | –
17 | C[C@@H](c1ccc(Cl)cc1)n1nnc2c1NC(=O)C[C@]21C(=O)N(Cc2ccccc2)c2ccc(Cl)cc21 | > 10 | 20 | 150 | > 5 | 2 | –
18 | C[C@@H](c1ccc(Cl)cc1)n1nnc2c1NC(=O)C[C@]21C(=O)N(CCC(C)(C)C)c2ccc(Cl)cc21 | > 10 | 82 | 870 | 3.9 | 1.1 | –
19 | C[C@@H](c1ccc(Cl)cc1)n1nnc2c1NC(=O)C[C@]21C(=O)N(CCCCCCCCCCN(C)C)c2ccc(Cl)cc21 | > 10 | 98 | 3500 | 3.5 | 2.7 | –
20 | CCCCN1C(=O)[C@]2(CC(=O)Nc3c2nnn3[C@@H](C)c2ccc(Cl)cc2)c2cc(Cl)ccc21 | > 10 | 18 | 75 | > 5 | 1.3 | –
21 | C[C@@H](c1ccc(Cl)cc1)n1nnc2c1NC(=O)C[C@@]21C(=O)N(CCOC(=O)CCCCCCCNC(=O)CCCC[C@@H]2SC[C@@H]3NC(=O)N[C@@H]32)c2ccc(Cl)cc21 | > 10 | > 5000 | > 5000 | – | – | inhibition (dengue virus type 2 [1]): inactive
22 | C[C@@H](c1ccc(Cl)cc1)n1nnc2c1NC(=O)C[C@]21C(=O)N(CCCN2CCCCC2)c2ccc(Cl)cc21 | > 10 | 12 | 130 | > 5 | > 5 | –
